From ChEMBL document CHEMBL1156332, “Polysubstituted pyrazoles, part 6. Synthesis of some 1-(4-chlorophenyl)-4-hydroxy-1H-pyrazol-3-carbonyl derivatives linked to nitrogenous heterocyclic ring systems as potential antitumor agents” (2010)

Key:
Type in all cases: functional
[1] = tested on: CCRF-CEM; experiment: Growth inhibition of human CCRF-CEM cells after 48 hrs by sulforhodamine B assay
Procedure, shortened: (§1)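 NCI 60-line panel, five concentrations (0.01–100 µM) from DMSO stock diluted in medium with gentamicin. Cells were plated 24 h before dosing, with time-zero plates fixed at drug addition, then exposed 48 h at 37 °C, 5% CO₂. Adherent cells were fixed with cold TCA (10% final) and suspension cells with 16% TCA. Staining used 0.4% SRB, solubilised in 10 mM Tris and read at 515 nm. GI₅₀ was taken from log concentration–% growth curves.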

[2] = tested on: RPMI-8226; experiment: Growth inhibition of human RPMI8226 cells after 48 hrs by sulforhodamine B assay; conditions: RPMI-8226, 48 h; procedure, shortened: as §1
[3] = tested on: HOP-62; experiment: Growth inhibition of human HOP62 cells after 48 hrs by sulforhodamine B assay; conditions: HOP-62, 48 h; procedure, shortened: as §1
[4] = tested on: HOP-92; experiment: Growth inhibition of human HOP92 cells after 48 hrs by sulforhodamine B assay; conditions: HOP-92, 48 h; procedure, shortened: as §1
[5] = tested on: NCI-H23; experiment: Growth inhibition of human NCI-H23 cells after 48 hrs by sulforhodamine B assay; conditions: NCI-H23, 48 h; procedure, shortened: as §1
[6] = tested on: NCI-H460; experiment: Growth inhibition of human NCI-H460 cells after 48 hrs by sulforhodamine B assay; conditions: NCI-H460, 48 h; procedure, shortened: as §1
[7] = tested on: NCI-H522; experiment: Growth inhibition of human NCI-H522 cells after 48 hrs by sulforhodamine B assay; conditions: NCI-H522, 48 h; procedure, shortened: as §1
[8] = tested on: COLO 205; experiment: Growth inhibition of human COLO205 cells after 48 hrs by sulforhodamine B assay; conditions: COLO 205, 48 h; procedure, shortened: as §1
[9] = tested on: HCC 2998; experiment: Growth inhibition of human HCC2998 cells after 48 hrs by sulforhodamine B assay; conditions: HCC 2998, 48 h; procedure, shortened: as §1
[10] = tested on: HCT-116; experiment: Growth inhibition of human HCT116 cells after 48 hrs by sulforhodamine B assay; conditions: HCT-116, 48 h; procedure, shortened: as §1
[11] = tested on: HCT-15; experiment: Growth inhibition of human HCT15 cells after 48 hrs by sulforhodamine B assay; conditions: HCT-15, 48 h; procedure, shortened: as §1
[12] = tested on: HT-29; experiment: Growth inhibition of human HT-29 cells after 48 hrs by sulforhodamine B assay; conditions: HT-29, 48 h; procedure, shortened: as §1
[13] = tested on: KM12; experiment: Growth inhibition of human KM12 cells after 48 hrs by sulforhodamine B assay; conditions: KM12, 48 h; procedure, shortened: as §1
[14] = tested on: SW-620; experiment: Growth inhibition of human SW620 cells after 48 hrs by sulforhodamine B assay; conditions: SW-620, 48 h
Procedure, shortened: (§2)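 Adherent lines plated and held 24 h at 37 °C, 5% CO2, 100% humidity; time-zero plates TCA-fixed at drug addition. Drugs from DMSO stocks were made into five concentrations by 10-fold or half-log serial dilution and applied for 48 h continuous exposure. Cells were fixed with cold TCA (10% final) for 60 min at 4 °C, then stained with 0.4% SRB in 1% acetic acid for 10 min. Dye was solubilized in 10 mM Tris base and read at 515 nm. GI50 was taken from log concentration–growth curves.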

[15] = tested on: SF-268; experiment: Growth inhibition of human SF268 cells after 48 hrs by sulforhodamine B assay; conditions: SF-268, 48 h; procedure, shortened: as §1
[16] = tested on: SF-539; experiment: Growth inhibition of human SF539 cells after 48 hrs by sulforhodamine B assay; conditions: SF-539, 48 h; procedure, shortened: as §2
[17] = tested on: SNB-75; experiment: Growth inhibition of human SNB75 cells after 48 hrs by sulforhodamine B assay; conditions: SNB-75, 48 h; procedure, shortened: as §2
[18] = tested on: U-251; experiment: Growth inhibition of human U251 cells after 48 hrs by sulforhodamine B assay; conditions: U-251, 48 h; procedure, shortened: as §2
[19] = tested on: M14; experiment: Growth inhibition of human M14 cells after 48 hrs by sulforhodamine B assay; conditions: M14, 48 h; procedure, shortened: as §1
[20] = tested on: SK-MEL-5; experiment: Growth inhibition of human SK-MEL-5 cells after 48 hrs by sulforhodamine B assay; conditions: SK-MEL-5, 48 h; procedure, shortened: as §2
[21] = tested on: UACC-62; experiment: Growth inhibition of human UACC62 cells after 48 hrs by sulforhodamine B assay; conditions: UACC-62, 48 h; procedure, shortened: as §2
[22] = tested on: IGROV-1; experiment: Growth inhibition of human IGROV1 cells after 48 hrs by sulforhodamine B assay; conditions: IGROV-1, 48 h; procedure, shortened: as §1
[23] = tested on: OVCAR-8; experiment: Growth inhibition of human OVCAR8 cells after 48 hrs by sulforhodamine B assay; conditions: OVCAR-8, 48 h; procedure, shortened: as §1
[24] = tested on: SK-OV-3; experiment: Growth inhibition of human SKOV3 cells after 48 hrs by sulforhodamine B assay; conditions: SK-OV-3, 48 h; procedure, shortened: as §2
[25] = tested on: 786-0; experiment: Growth inhibition of human 786-0 cells after 48 hrs by sulforhodamine B assay; conditions: 786-0, 48 h; procedure, shortened: as §1
[26] = tested on: A498; experiment: Growth inhibition of human A498 cells after 48 hrs by sulforhodamine B assay; conditions: A498, 48 h; procedure, shortened: as §1
[27] = tested on: ACHN; experiment: Growth inhibition of human ACHN cells after 48 hrs by sulforhodamine B assay; procedure, shortened: as §1
[28] = tested on: CAKI-1; experiment: Growth inhibition of human Caki1 cells after 48 hrs by sulforhodamine B assay; conditions: CAKI-1, 48 h; procedure, shortened: as §1
[29] = tested on: TK-10; experiment: Growth inhibition of human TK10 cells after 48 hrs by sulforhodamine B assay; conditions: TK-10, 48 h; procedure, shortened: as §2
[30] = tested on: UO-31; experiment: Growth inhibition of human UO31 cells after 48 hrs by sulforhodamine B assay; conditions: UO-31, 48 h; procedure, shortened: as §2
[31] = tested on: MCF7; experiment: Growth inhibition of human MCF7 cells after 48 hrs by sulforhodamine B assay; conditions: MCF7, 48 h; procedure, shortened: as §1
[32] = Growth inhibition of human Hs 578T cells after 48 hrs by sulforhodamine B assay; procedure, shortened: as §1
[33] = tested on: BT-549; experiment: Growth inhibition of human BT549 cells after 48 hrs by sulforhodamine B assay; conditions: BT-549, 48 h; procedure, shortened: as §1
[34] = tested on: T47D; experiment: Growth inhibition of human T47D cells after 48 hrs by sulforhodamine B assay; procedure, shortened: as §2
[35] = tested on: MDA-MB-468; experiment: Growth inhibition of human MDA-MB-468 cells after 48 hrs by sulforhodamine B assay; conditions: MDA-MB-468, 48 h; procedure, shortened: as §1
[36] = Cytotoxicity against human lung cancer cells after 48 hrs by sulforhodamine B assay; conditions: Cancer cell lines
Procedure, shortened: (§3)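 NCI five-dose screen: about 60 human tumour lines grouped into nine subpanels were plated and incubated 24 h before dosing. Compounds went in as DMSO stock and were diluted in medium to five final concentrations (0.01–100 µM). Exposure was 48 h continuous at 37 °C, 5% CO₂, followed by TCA fixation and SRB staining read at 515 nm. Per-line GI₅₀, TGI and LC₅₀ came from log concentration–% growth curves, averaged per subpanel as MG-MID.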

[37] = Cytotoxicity against human CNS cancer cells after 48 hrs by sulforhodamine B assay; conditions: Cancer cell lines; procedure, shortened: as §3
[38] = Cytotoxicity against human ovarian cancer cells after 48 hrs by sulforhodamine B assay; conditions: Cancer cell lines; procedure, shortened: as §3
[39] = Cytotoxicity against human renal cancer cells after 48 hrs by sulforhodamine B assay; conditions: Cancer cell lines; procedure, shortened: as §3
[40] = Cytotoxicity against human prostate cancer cells after 48 hrs by sulforhodamine B assay; conditions: Cancer cell lines; procedure, shortened: as §3
[41] = Cytotoxicity against human breast cancer cells after 48 hrs by sulforhodamine B assay; conditions: Cancer cell lines; procedure, shortened: as §3

Q: With `O=C(c1nn(-c2ccc(Cl)cc2)cc1O)n1nc(-c2ccco2)cc1C(F)(F)F` as the compound, how does the GI50 [1] read?
A: Its GI50 is 0.69 µM.

Q: What about the GI50 [2] of the same compound?
A: The GI50 was 1.42 µM.

Q: What about the GI50 [3] of the same compound?
A: Its GI50 is 1.98 µM.

Q: And the GI50 [4]?
A: Its GI50 is 4.9 µM.

Q: And the GI50 [5]?
A: Its GI50 is 5.59 µM.

Q: And the GI50 [6]?
A: The GI50 was 0.78 µM.

Q: What about the GI50 [7] of the same compound?
A: The GI50 was 2.67 µM.

Q: What about the GI50 [8] of the same compound?
A: The GI50 was 2.97 µM.

Q: And the GI50 [9]?
A: Its GI50 is 10.5 µM.

Q: And the GI50 [10]?
A: Its GI50 is 2 µM.

Q: And the GI50 [11]?
A: Its GI50 is 1.44 µM.

Q: What about the GI50 [12] of the same compound?
A: Its GI50 is 4.56 µM.

Q: And the GI50 [13]?
A: Its GI50 is 5.88 µM.

Q: And the GI50 [14]?
A: Its GI50 is 4.75 µM.

Q: And the GI50 [15]?
A: The GI50 was 3.63 µM.

Q: What about the GI50 [16] of the same compound?
A: Its GI50 is 2.81 µM.

Q: And the GI50 [17]?
A: Its GI50 is 0.82 µM.

Q: What about the GI50 [18] of the same compound?
A: Its GI50 is 5.86 µM.

Q: And the GI50 [19]?
A: The GI50 was 4.28 µM.

Q: And the GI50 [20]?
A: Its GI50 is 2.49 µM.

Q: What about the GI50 [21] of the same compound?
A: The GI50 was 2.16 µM.

Q: And the GI50 [22]?
A: Its GI50 is 0.92 µM.

Q: And the GI50 [23]?
A: Its GI50 is 1.88 µM.

Q: And the GI50 [24]?
A: Its GI50 is 3.55 µM.

Q: And the GI50 [25]?
A: The GI50 was 6.6 µM.

Q: And the GI50 [26]?
A: Its GI50 is 8.71 µM.

Q: And the GI50 [27]?
A: Its GI50 is 2.53 µM.

Q: What about the GI50 [28] of the same compound?
A: Its GI50 is 2.43 µM.

Q: And the GI50 [29]?
A: The GI50 was 1.45 µM.

Q: What about the GI50 [30] of the same compound?
A: The GI50 was 3.84 µM.

Q: What about the GI50 [31] of the same compound?
A: The GI50 was 3.51 µM.

Q: And the GI50 [32]?
A: Its GI50 is 0.64 µM.

Q: And the GI50 [33]?
A: The GI50 was 1.14 µM.

Q: And the GI50 [34]?
A: The GI50 was 4.16 µM.

Q: And the GI50 [35]?
A: The GI50 was 4.66 µM.

Q: And the GI50 [36]?
A: The GI50 was 3.19 µM.

Q: And the TGI [36]?
A: Its TGI is 78.9 µM.

Q: What about the GI50 [37] of the same compound?
A: Its GI50 is 2.99 µM.

Q: And the TGI [37]?
A: Its TGI is 90.5 µM.

Q: And the GI50 [38]?
A: The GI50 was 2.18 µM.

Q: What about the TGI [38] of the same compound?
A: Its TGI is 94.5 µM.

Q: What about the GI50 [39] of the same compound?
A: Its GI50 is 3.85 µM.

Q: And the TGI [39]?
A: The TGI was 75.6 µM.

Q: And the GI50 [40]?
A: Its GI50 is 18.4 µM.

Q: And the GI50 [41]?
A: Its GI50 is 3.07 µM.

Q: And the TGI [41]?
A: Its TGI is 77 µM.
